# Assay results from ChEMBL document CHEMBL1806473, “Structure-based optimization of click-based histone deacetylase inhibitors” (Eur J Med Chem, 2011).
# Columns and labels:
# Histone deacetylase = test: Inhibition of HDAC in human HeLa cells using Ac-Arg-Gly-Lys(Ac)-AMC as fluorescent substrate after 20 mins by fluorescence assay; assay type: cell-based
# HL-60(TB) = test: Antiproliferative activity against human HL-60(TB) cells by SRB assay; assay type: functional
# How it was run: (§1)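 Tested in the NCI in vitro disease-oriented human tumour cell line screen, with screening performed by NCI. Growth was read by SRB signal over the drug incubation period at five concentrations: 100, 10, 1.0, 0.1 and 0.01 μM. GI50 is the concentration that reduces growth of treated cells to half that of control cells.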
# MOLT-4 = test: Antiproliferative activity against human MOLT4 cells by SRB assay; assay type: functional
# How it was run: (§2)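 Tested in the NCI in vitro human tumor cell line screen, run by the National Cancer Institute. Each compound was given at five concentrations (100, 10, 1.0, 0.1 and 0.01 μM). GI50 is the drug concentration that reduces growth of treated cells to half that of control cells during drug incubation, judged from the SRB signal.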
# RPMI-8226 [1] = test: Antiproliferative activity against human RPMI8226 cells by SRB assay; assay type: functional; how it was run: as §2
# A549 [2] = test: Antiproliferative activity against human A549 cells by SRB assay; assay type: functional; how it was run: as §2
# HOP-62 [3] = test: Antiproliferative activity against human HOP62 cells by SRB assay; assay type: functional; how it was run: as §2
# NCI-H322M = test: Antiproliferative activity against human NCI-H322M cells by SRB assay; assay type: functional; how it was run: as §2
# HCC 2998 [4] = test: Antiproliferative activity against human HCC2998 cells by SRB assay; assay type: functional; how it was run: as §2
# KM12 = test: Antiproliferative activity against human KM12 cells by SRB assay; assay type: functional; how it was run: as §2
# SF-268 [5] = test: Antiproliferative activity against human SF268 cells by SRB assay; assay type: functional; how it was run: as §2
# SF-539 [6] = test: Antiproliferative activity against human SF539 cells by SRB assay; assay type: functional; how it was run: as §2
# SNB-75 [7] = test: Antiproliferative activity against human SNB75 cells by SRB assay; assay type: functional
# How it was run: (§3)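 Cell growth was tested in the NIH in vitro disease-oriented human tumor cell line screen, which NCI ran for these compounds. Compounds were tested at five concentrations (100, 10, 1.0, 0.1 and 0.01 μM), and growth was read by SRB signal. GI50 is the drug concentration that reduces growth of treated cells to half that of control cells during drug incubation.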
# Malme-3M [8] = test: Antiproliferative activity against human MALME-3M cells by SRB assay; assay type: functional; how it was run: as §2
# MDA-MB-435 = test: Antiproliferative activity against human MDA-MB-435 cells by SRB assay; assay type: functional; how it was run: as §2
# SK-MEL-5 = test: Antiproliferative activity against human SK-MEL-5 cells by SRB assay; assay type: functional; how it was run: as §2
# UACC-62 = test: Antiproliferative activity against human UACC62 cells by SRB assay; assay type: functional; how it was run: as §3
# OVCAR-5 [9] = test: Antiproliferative activity against human OVCAR5 cells by SRB assay; assay type: functional; how it was run: as §2
# NCI/ADR-RES [10] = test: Antiproliferative activity against human NCI/ADR-RES cells by SRB assay; assay type: functional; how it was run: as §2
# SK-OV-3 = test: Antiproliferative activity against human SKOV3 cells by SRB assay; assay type: functional; how it was run: as §2
# 786-0 = test: Antiproliferative activity against human 786-0 cells by SRB assay; assay type: functional; how it was run: as §2
# A498 = test: Antiproliferative activity against human A498 cells by SRB assay; assay type: functional; how it was run: as §2
# ACHN = test: Antiproliferative activity against human ACHN cells by SRB assay; assay type: functional; how it was run: as §2
# CAKI-1 = test: Antiproliferative activity against human Caki1 cells by SRB assay; assay type: functional; how it was run: as §2
# SN12C = test: Antiproliferative activity against human SN12C cells by SRB assay; assay type: functional; how it was run: as §2
# PC-3 = test: Antiproliferative activity against human PC3 cells by SRB assay; assay type: functional; how it was run: as §2
# BT-549 = test: Antiproliferative activity against human BT549 cells by SRB assay; assay type: functional; how it was run: as §2
# MDA-MB-468 [11] = test: Antiproliferative activity against human MDA-MB-468 cells by SRB assay; assay type: functional; how it was run: as §2
# RPMI-8226 [12] = test: Cytotoxicity against human RPMI8226 cells; assay type: cell-based; how it was run: as §1
# SR = test: Cytotoxicity against human SR cells; assay type: cell-based
# How it was run: (§4)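 Screened by NCI in its in vitro disease-oriented human tumour cell line panel. Compounds tested at five concentrations (100, 10, 1.0, 0.1 and 0.01 μM). Growth read by sulforhodamine B (SRB) signal. GI50 is the concentration reducing growth of treated cells to half that of control cells during the drug incubation.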
# A549 [13] = test: Cytotoxicity against human A549 cells; assay type: cell-based; how it was run: as §1
# EKVX = test: Cytotoxicity against human EKVX cells; assay type: cell-based; how it was run: as §1
# HOP-62 [14] = test: Cytotoxicity against human HOP62 cells; assay type: cell-based; how it was run: as §1
# NCI-H522 = test: Cytotoxicity against human NCI-H522 cells; assay type: cell-based; how it was run: as §1
# COLO 205 = test: Cytotoxicity against human COLO205 cells; assay type: cell-based; how it was run: as §1
# HCC 2998 [15] = test: Cytotoxicity against human HCC2998 cells; assay type: cell-based; how it was run: as §1
# HCT-116 = test: Cytotoxicity against human HCT116 cells; assay type: cell-based; how it was run: as §1
# HCT-15 = test: Cytotoxicity against human HCT15 cells; assay type: cell-based; how it was run: as §1
# HT-29 = test: Cytotoxicity against human HT-29 cells; assay type: cell-based; how it was run: as §1
# SF-268 [16] = test: Cytotoxicity against human SF268 cells; assay type: cell-based; how it was run: as §1
# SF-295 = test: Cytotoxicity against human SF295 cells; assay type: cell-based; how it was run: as §1
# SF-539 [17] = test: Cytotoxicity against human SF539 cells; assay type: cell-based; how it was run: as §1
# SNB-19 = test: Cytotoxicity against human SNB19 cells; assay type: cell-based; how it was run: as §4
# SNB-75 [18] = test: Cytotoxicity against human SNB75 cells; assay type: cell-based; how it was run: as §4
# U-251 = test: Cytotoxicity against human U251 cells; assay type: cell-based; how it was run: as §4
# Malme-3M [19] = test: Cytotoxicity against human MALME-3M cells; assay type: cell-based; how it was run: as §1
# SK-MEL-2 = test: Cytotoxicity against human SK-MEL-2 cells; assay type: cell-based; how it was run: as §1
# UACC-257 = test: Cytotoxicity against human UACC257 cells; assay type: cell-based; how it was run: as §4
# OVCAR-3 = test: Cytotoxicity against human OVCAR3 cells; assay type: cell-based; how it was run: as §1
# OVCAR-5 [20] = test: Cytotoxicity against human OVCAR5 cells; assay type: cell-based; how it was run: as §1
# NCI/ADR-RES [21] = test: Cytotoxicity against human NCI/ADR-RES cells; assay type: cell-based; how it was run: as §1
# RXF 393 = test: Cytotoxicity against human RXF393 cells; assay type: cell-based; how it was run: as §1
# TK-10 = test: Cytotoxicity against human TK10 cells; assay type: cell-based; how it was run: as §4
# UO-31 = test: Cytotoxicity against human UO31 cells; assay type: cell-based; how it was run: as §4
# DU-145 = test: Cytotoxicity against human DU145 cells; assay type: cell-based; how it was run: as §1
# MDA-MB-231 = test: Cytotoxicity against human MDA-MB-231 cells; assay type: functional; how it was run: as §1
# MDA-MB-468 [22] = test: Cytotoxicity against human MDA-MB-468 cells; assay type: cell-based; how it was run: as §1
structure (smiles),measurement,setting,value
O=C(/C=C/c1cn(C(/C=C/c2ccccc2)Cc2ccccc2)nn1)NO (stereo not given),IC50,Histone deacetylase,77 nM
same,GI50,HL-60(TB),670 nM
same,GI50,MOLT-4,493 nM
same,GI50,RPMI-8226 [1],743 nM
same,GI50,A549 [2],1410 nM
same,GI50,HOP-62 [3],1440 nM
same,GI50,NCI-H322M,1370 nM
same,GI50,HCC 2998 [4],1240 nM
same,GI50,KM12,1930 nM
same,GI50,SF-268 [5],1220 nM
same,GI50,SF-539 [6],1140 nM
same,GI50,SNB-75 [7],258 nM
same,GI50,Malme-3M [8],305 nM
same,GI50,MDA-MB-435,866 nM
same,GI50,SK-MEL-5,879 nM
same,GI50,UACC-62,898 nM
same,GI50,OVCAR-5 [9],426 nM
same,GI50,NCI/ADR-RES [10],342 nM
same,GI50,SK-OV-3,1980 nM
same,GI50,786-0,1380 nM
same,GI50,A498,1160 nM
same,GI50,ACHN,1230 nM
same,GI50,CAKI-1,440 nM
same,GI50,SN12C,2340 nM
same,GI50,PC-3,1520 nM
same,GI50,BT-549,1620 nM
same,GI50,MDA-MB-468 [11],1520 nM
same,LC50,RPMI-8226 [12],> 100000 nM
same,LC50,SR,> 100000 nM
same,LC50,A549 [13],64600 nM
same,LC50,EKVX,87400 nM
same,LC50,HOP-62 [14],18300 nM
same,LC50,NCI-H522,6360 nM
same,LC50,COLO 205,8000 nM
same,LC50,HCC 2998 [15],6120 nM
same,LC50,HCT-116,5970 nM
same,LC50,HCT-15,74500 nM
same,LC50,HT-29,> 100000 nM
same,LC50,SF-268 [16],9170 nM
same,LC50,SF-295,6560 nM
same,LC50,SF-539 [17],6910 nM
same,LC50,SNB-19,18800 nM
same,LC50,SNB-75 [18],9830 nM
same,LC50,U-251,5840 nM
same,LC50,Malme-3M [19],28600 nM
same,LC50,SK-MEL-2,49200 nM
same,LC50,UACC-257,93700 nM
same,LC50,OVCAR-3,8700 nM
same,LC50,OVCAR-5 [20],22300 nM
same,LC50,NCI/ADR-RES [21],> 100000 nM
same,LC50,RXF 393,7610 nM
same,LC50,TK-10,12900 nM
same,LC50,UO-31,6570 nM
same,LC50,DU-145,46300 nM
same,LC50,MDA-MB-231,53900 nM
O=C(/C=C/c1ccc(CN(CCO)CCc2c[nH]c3ccccc23)cc1)NO [DACINOSTAT],GI50,HL-60(TB),249 nM
same,GI50,MOLT-4,311 nM
same,GI50,RPMI-8226 [1],523 nM
same,GI50,A549 [2],1090 nM
same,GI50,HOP-62 [3],502 nM
same,GI50,NCI-H322M,2260 nM
same,GI50,KM12,1040 nM
same,GI50,SF-268 [5],1530 nM
same,GI50,SF-539 [6],965 nM
same,GI50,SNB-75 [7],318 nM
same,GI50,Malme-3M [8],461 nM
same,GI50,MDA-MB-435,537 nM
same,GI50,SK-MEL-5,271 nM
same,GI50,UACC-62,379 nM
same,GI50,OVCAR-5 [9],260 nM
same,GI50,NCI/ADR-RES [10],180 nM
same,GI50,SK-OV-3,524 nM
same,GI50,786-0,2380 nM
same,GI50,A498,1110 nM
same,GI50,ACHN,1100 nM
same,GI50,CAKI-1,619 nM
same,GI50,SN12C,1620 nM
same,GI50,PC-3,1300 nM
same,GI50,BT-549,3920 nM
same,GI50,MDA-MB-468 [11],452 nM
same,LC50,RPMI-8226 [12],> 100000 nM
same,LC50,SR,> 100000 nM
same,LC50,A549 [13],94600 nM
same,LC50,EKVX,> 100000 nM
same,LC50,HOP-62 [14],> 100000 nM
same,LC50,COLO 205,50400 nM
same,LC50,HCT-116,51200 nM
same,LC50,HCT-15,56400 nM
same,LC50,HT-29,> 100000 nM
same,LC50,SF-268 [16],92100 nM
same,LC50,SF-295,6910 nM
same,LC50,SF-539 [17],57100 nM
same,LC50,SNB-19,31700 nM
same,LC50,SNB-75 [18],> 100000 nM
same,LC50,U-251,5820 nM
same,LC50,Malme-3M [19],82000 nM
same,LC50,UACC-257,44800 nM
same,LC50,OVCAR-3,51000 nM
same,LC50,OVCAR-5 [20],38900 nM
same,LC50,NCI/ADR-RES [21],> 100000 nM
same,LC50,RXF 393,15300 nM
same,LC50,TK-10,> 100000 nM
same,LC50,UO-31,52800 nM
same,LC50,DU-145,> 100000 nM
same,LC50,MDA-MB-468 [22],94300 nM
